Dynein transport – dynein cargo transport inhibition | 3617.4 mouse cells, GR-EGFP nuclear translocation imaging; test concentration mostly 20 µM; stimulated with dexamethasone, 1 µM; active compounds read low | z-score, hits read low | 220,000 tested, 0.47% active | AID 1381;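 active = plate z-score of nuclear minus cytoplasmic receptor signal below a set negative limit, without overly bright fluorescence or cell loss, cut at about -3.5 in these data, passing the limit was not always enough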;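 note: z-score of nuclear minus cytoplasmic ring GR-EGFP intensity difference per well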
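Buffer or medium – tet-free medium with charcoal-stripped serum · Signal – automated 10x imaging of fixed Hoechst-stained cells · Also added – dexamethasone agonist, 1.0 µM final, for 30 min · Incubation – induction 48 h, compound 1 h, agonist 30 min · Read-out – GR-EGFP nuclear translocation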
Cl transport mod – KCC2 (human) Cl- transport modulation. Q9H2X9. AID 1456. KCC2 cells, thallium flux FluoZin-2 fluorescence. 190,000 tested, 2.2% active. B-score of Tl+ flux slope (higher = more flux/activation; lower = inhibition) at 10 µM;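 active = thallium flux slope and its plate-corrected score both differing from the plate sample mean at a set confidence after two filtering rounds, in either direction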;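 note: slope of fluorescence scaled to starting intensity during 10 to 20 s after thallium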
pCIP destab – compounds decreasing mouse p/CIP protein stability. decrease of EGFP signal, % at 10 µM. 290,000 tested, 0.01% active. Q05BA5. F442A p/CIP-EGFP cells, EGFP fluorescence, 16 h;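 active = EGFP signal decrease of at least 30% at 10 µM or well 3 SD below plate mean, unless failing retest; inactive = the rest, including hits failing retest or dose response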
Target sequence (Q05BA5 1-1403): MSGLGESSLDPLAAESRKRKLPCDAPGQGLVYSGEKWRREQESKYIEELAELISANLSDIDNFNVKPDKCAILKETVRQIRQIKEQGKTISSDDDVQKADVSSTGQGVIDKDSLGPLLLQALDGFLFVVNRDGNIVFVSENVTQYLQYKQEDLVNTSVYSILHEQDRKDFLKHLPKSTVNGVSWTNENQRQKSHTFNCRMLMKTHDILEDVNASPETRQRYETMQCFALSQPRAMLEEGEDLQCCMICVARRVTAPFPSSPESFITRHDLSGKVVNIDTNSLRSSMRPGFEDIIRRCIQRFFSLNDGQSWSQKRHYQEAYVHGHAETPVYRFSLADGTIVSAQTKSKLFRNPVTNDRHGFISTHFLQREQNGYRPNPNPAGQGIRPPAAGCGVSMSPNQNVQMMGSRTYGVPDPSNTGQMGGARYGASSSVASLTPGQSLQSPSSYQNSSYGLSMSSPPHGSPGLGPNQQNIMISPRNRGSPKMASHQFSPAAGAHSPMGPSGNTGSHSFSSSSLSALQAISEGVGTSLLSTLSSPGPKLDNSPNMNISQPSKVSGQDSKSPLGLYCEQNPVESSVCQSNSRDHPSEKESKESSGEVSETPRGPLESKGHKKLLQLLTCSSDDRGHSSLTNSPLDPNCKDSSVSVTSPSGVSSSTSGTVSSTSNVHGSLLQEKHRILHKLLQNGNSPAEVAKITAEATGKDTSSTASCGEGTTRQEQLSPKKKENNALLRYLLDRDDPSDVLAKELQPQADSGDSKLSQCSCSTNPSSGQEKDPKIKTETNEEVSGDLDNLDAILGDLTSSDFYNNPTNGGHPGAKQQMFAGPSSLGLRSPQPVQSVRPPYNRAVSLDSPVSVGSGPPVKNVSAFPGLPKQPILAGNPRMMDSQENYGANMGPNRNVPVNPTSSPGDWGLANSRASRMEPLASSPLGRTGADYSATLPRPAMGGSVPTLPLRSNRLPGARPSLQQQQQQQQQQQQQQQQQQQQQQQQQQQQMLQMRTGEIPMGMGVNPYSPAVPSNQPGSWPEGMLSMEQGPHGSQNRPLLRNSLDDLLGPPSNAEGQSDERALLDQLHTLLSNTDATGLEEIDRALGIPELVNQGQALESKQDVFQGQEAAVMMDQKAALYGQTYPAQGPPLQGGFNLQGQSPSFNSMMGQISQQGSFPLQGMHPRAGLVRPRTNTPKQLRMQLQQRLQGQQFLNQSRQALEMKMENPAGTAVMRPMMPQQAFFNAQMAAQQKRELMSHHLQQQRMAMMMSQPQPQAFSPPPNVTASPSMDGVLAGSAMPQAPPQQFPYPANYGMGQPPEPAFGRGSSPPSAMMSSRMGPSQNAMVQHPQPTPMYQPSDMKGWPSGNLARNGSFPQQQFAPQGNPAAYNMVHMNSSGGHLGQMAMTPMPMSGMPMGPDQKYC
ABCB6 inh MLPCN – inhibitors of human ABC transporter ABCB6; 360,000 tested, 0.19% active; K562-ABCB6 porphyrin accumulation, flow cytometry, 1 h; active compounds read low; fluorescence ratio to DMSO, % at 10 µM; Q9NP58;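 active = fluorescence ratio to DMSO below 75%, the collection mean minus 3 SD; inconclusive = too few cells collected in the well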;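 note: signal is porphyrin accumulated inside mitochondria; lower ratio means ABCB6 inhibition with less porphyrin fluorescence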
V-ATPase pH – yeast V-ATPase proton transport regulation by pHLuorin; 350,000 tested, 0.37% active; S. cerevisiae, pHLuorin cytosolic pH fluorescence; response, % at 10 µM; in the data active = response mostly above about 7.3%, no sharp cut-off; inactive = mostly below about 5.4%; note: actives read high
KCC2 secondary – KCC2 (human) modulation, secondary assay | HEK293-KCC2, thallium flux, FluoZin2 fluorescence; active compounds read high | 3,700 tested, 15% active | shares compounds with Cl transport mod | AID 1713 | normalised thallium flux (F/F0 slope) at 10 µM;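 active = thallium flux slope above the same plate's solvent-only control mean plus 3 SD; inconclusive = the two replicate wells disagree; inactive = no significant difference from solvent-only control wells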
KCC2 bumet counter – thallium flux persisting under bumetanide in KCC2 cells, counter-screen secondary assay; shares compounds with Cl transport mod; HEK293-KCC2 + bumetanide/ouabain, thallium flux FluoZin2; active compounds read high; normalized thallium flux at 10 µM; 3,700 tested, 49% active; AID 1714;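 active = thallium entry rate above the same plate's blocked-transporter control wells by more than 3 SD; inconclusive = the two repeat wells disagree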;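 note: raw slope of fluorescence over initial fluorescence between 10 and 20 s after thallium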
KCC2 sec2 – confirmation of human KCC2 transport modulators. 3,700 tested, 23% active. shares compounds with Cl transport mod. normalized thallium flux at 10 µM. HEK293-KCC2, thallium flux FluoZin2 fluorescence; actives lie on both sides; F/F0 rise rate, 10–20 s post-thallium;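 active = thallium flux slope more than 3 SD above or below the plate's solvent-only control mean, mostly below; inconclusive = the two repeat wells disagreed; inactive = no significant shift from solvent-only controls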
HEK293 Tl flux – acts in parental HEK cells, KCC2 counter-screen | shares compounds with Cl transport mod | HEK293 parental cells, thallium flux FluoZin2, ouabain; baseline-ratio fluorescence slope, 10–20 s after thallium | thallium flux rate (normalised fluorescence) at 10 µM | 3,700 tested, 46% active;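 active = thallium flux rate significantly above the same plate's solvent-only control wells, beyond their mean plus 3 SD; inconclusive = the two replicate wells gave conflicting results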
KCC2 ouabain – confirmation of human KCC2 modulators with ouabain; HEK293-KCC2, thallium flux FluoZin2 fluorescence; bidirectional: low = inhibitor, high = activator; shares compounds with Cl transport mod; raw Tl+ flux slope (below DMSO = inhibition, above = activation) at 10 µM; 3,700 tested, 48% active;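 active = thallium flux slope beyond 3 SD from same-plate DMSO control mean in most replicates, usually higher, sometimes lower; inconclusive = repeat tests gave conflicting results; inactive = no significant difference from controls in most replicates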;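 note: slope of initial-normalized fluorescence between seconds 10 and 20 after thallium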
HEK counter2 – acts in parental HEK cells, second KCC2 counter-screen; shares compounds with Cl transport mod; 3,700 tested, 33% active; HEK293 parental, thallium flux FluoZin-2 fluorescence slope; thallium flux slope at 10 µM; AID 1718;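 active = thallium flux slope above the same plate's solvent-control mean plus 3 SD in both duplicate wells; inconclusive = duplicate wells that disagreed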;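 note: run without ouabain in cells lacking the KCC2 cotransporter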
Each line names hits and unclear results; the compound was inactive in the other large screens (follow-up assays come after a bar, where shown). This excerpt belongs to a sample that is enriched for hits.

Cc1cc(C)c(NC(=O)CNC(=O)COC(=O)Cc2cccs2)c(C)c1	none (no result: Dynein transport, Cl transport mod, pCIP destab)
CCCc1n[nH]c(=S)n1Cc1ccco1	none
COCCN(C(=O)CCC(=O)Nc1ccccn1)C(C(=O)NC(C)C)c1ccc(C)cc1 (stereo not given)	none (no result: Dynein transport, Cl transport mod)
CCS(=O)(=O)c1ncc(Cl)c(C(=O)Nc2ccc(C)cc2)n1	none (no result: Dynein transport, Cl transport mod)
O=C(C1COc2ccccc2O1)N1CCN(S(=O)(=O)c2ccccc2)CC1 (stereo not given)	none (no result: Dynein transport, Cl transport mod)
Cc1cc(Cl)ccc1OC(C)C(=O)OCC(=O)c1ccc[nH]1 (stereo not given)	none (no result: Dynein transport, Cl transport mod, pCIP destab)
CCC(=O)Nc1ccc(C=C(C(C)=O)C(C)=O)cc1	none
Cc1nn(-c2ccccc2)c2c1C(c1ccncc1)C(C#N)=C(N)O2 (stereo not given)	none
O=C1OCCC/C1=C\c1ccc2c(c1)OCO2	none (no result: Cl transport mod)
O=C(CCc1nnc(-c2ccc3c(c2)OCO3)o1)N1CCC(c2ccc(F)cc2)C1 (stereo not given)	Cl transport mod -4.83 | KCC2 secondary inactive | KCC2 bumet counter inactive | KCC2 sec2 0.0225 | HEK293 Tl flux 0.00619 | KCC2 ouabain 0.0135 | HEK counter2 inconclusive
CC1Cc2ccccc2N1C(=O)/C=C/c1cccc(F)c1 (stereo not given)	Cl transport mod -4.4 | KCC2 secondary inactive | KCC2 bumet counter inactive | KCC2 sec2 0.023 | HEK293 Tl flux inactive | KCC2 ouabain 0.015 | HEK counter2 inactive
Cc1ccc(C)c(C(=O)NC(C)CCc2ccccc2)c1 (stereo not given)	Cl transport mod -3.5 | KCC2 secondary inactive | KCC2 bumet counter inactive | KCC2 sec2 0.025 | HEK293 Tl flux inactive | KCC2 ouabain inconclusive | HEK counter2 inactive
O=[N+]([O-])c1cc(S(=O)(=O)N2CCCC2)ccc1N/N=C1/CCCc2ccccc21	Cl transport mod -4 | KCC2 secondary inactive | KCC2 bumet counter inactive | KCC2 sec2 inactive | HEK293 Tl flux inactive | KCC2 ouabain inactive | HEK counter2 inconclusive
Cc1ccc(C)c(N=Nc2ccc(O)c3ncccc23)c1	Cl transport mod 13 | KCC2 secondary inconclusive | KCC2 bumet counter 0.0118 | KCC2 sec2 inactive | HEK293 Tl flux 0.0105 | KCC2 ouabain 0.032 | HEK counter2 inconclusive
CC(C)Cn1c(-c2csc3c2CCCC3)n[nH]c1=S	Cl transport mod 4.76 | KCC2 secondary inactive | KCC2 bumet counter 0.0325 | KCC2 sec2 inactive | HEK293 Tl flux 0.011 | KCC2 ouabain 0.0293 | HEK counter2 inactive
CCn1c(-c2ccc(F)cc2)n[nH]c1=S	none
CCC(CC)NC(=O)CO/N=C/c1ccccc1OC(F)F	none
CCC1CCC2(CC1)NC(CO)(CO)CO2 (stereo not given)	Cl transport mod 5 | KCC2 secondary inactive | KCC2 bumet counter inactive | KCC2 sec2 inactive | HEK293 Tl flux inactive | KCC2 ouabain inactive | HEK counter2 0.011
Cc1ccccc1C(=O)N1CCN(c2ccc(NC(=S)NC(=O)c3cccs3)cc2)CC1	none | KCC2 secondary inactive | KCC2 bumet counter 0.015 | KCC2 sec2 inactive | HEK293 Tl flux inactive | KCC2 ouabain inactive | HEK counter2 inactive
COC(=O)[C@@]1(Cc2ccccc2)[C@H]2C(=O)N(C)C(=O)[C@H]2[C@H]2CN=C(SCC(=O)c3ccccc3)N21	none (no result: Dynein transport, Cl transport mod, pCIP destab)
COC(=O)[C@]12CCCCC=C1N(Cc1cccc3ccccc13)C(=O)[C@H](CC(=O)NCc1cccs1)C2	none (no result: Dynein transport, Cl transport mod, pCIP destab, V-ATPase pH)
CC(NC(=O)CN(C)S(=O)(=O)c1ccc2c(c1)c(=O)n(C)c(=O)n2C)c1ccccc1 (stereo not given)	none (no result: Dynein transport, Cl transport mod)
CN(CCO)c1cc(Sc2nc3ccccc3s2)c2nonc2c1[N+](=O)[O-]	none (no result: Cl transport mod) | KCC2 secondary inactive | KCC2 bumet counter 0.015 | KCC2 sec2 inactive | HEK293 Tl flux 0.0143 | KCC2 ouabain inconclusive | HEK counter2 0.0169
Cc1ccc(C(=O)Nc2ccccc2C(=O)N2CCOCC2)cc1[N+](=O)[O-]	Cl transport mod 6.9 | KCC2 secondary inactive | KCC2 bumet counter inactive | KCC2 sec2 inactive | HEK293 Tl flux inactive | KCC2 ouabain inactive | HEK counter2 inactive
CCCC1CC(C(=O)Nc2ccccc2)C(=O)O1 (stereo not given)	none (no result: Dynein transport, Cl transport mod, pCIP destab)
Oc1c(Cl)cc(Cl)cc1/C=N/NC(=S)NC1CC2C=CC1C2 (stereo not given)	Cl transport mod 9.22 | KCC2 secondary inactive | KCC2 bumet counter 0.0174 | KCC2 sec2 inactive | HEK293 Tl flux 0.0112 | KCC2 ouabain inconclusive | HEK counter2 inactive
CC(C)CNC(=O)COC(=O)CCC(=O)c1ccc(F)cc1	none
CCC(Cc1ccccc1)NC(=O)CN(C)S(=O)(=O)c1ccc2c(c1)c(=O)n(C)c(=O)n2C (stereo not given)	none (no result: Cl transport mod) | KCC2 secondary inactive | KCC2 bumet counter inactive | KCC2 sec2 0.0238 | HEK293 Tl flux inactive | KCC2 ouabain inconclusive | HEK counter2 inactive
CCCC1=NN2C(=N)/C(=C\c3cc(C)n(-c4cc(C)cc(C)c4)c3C)C(=O)N=C2S1	Cl transport mod 12 | KCC2 secondary inactive | KCC2 bumet counter 0.015 | KCC2 sec2 inactive | HEK293 Tl flux inconclusive | KCC2 ouabain 0.025 | HEK counter2 inactive
CCNC(=O)C1(C)CCCN(Cc2ccccc2-c2ccccc2)C1 (stereo not given)	none (no result: Dynein transport, Cl transport mod, pCIP destab, V-ATPase pH)
CO/N=C/c1ccc(Oc2ccc([N+](=O)[O-])cc2[N+](=O)[O-])c(OC)c1	none
CCCCNC(=O)C1c2ccccc2OCC(=O)N1CCc1c[nH]c2ccccc12 (stereo not given)	none (no result: Dynein transport, Cl transport mod, pCIP destab, V-ATPase pH)
C=CCn1c(O)c(N=NC(=S)Nc2ccc(OC)cc2)c2ccccc21	Cl transport mod 53.1 | KCC2 secondary inactive | KCC2 bumet counter 0.061 | KCC2 sec2 0.0639 | HEK293 Tl flux 0.0591 | KCC2 ouabain 0.0585 | HEK counter2 0.0495
C/C=C/c1cccc(-c2nc(C(=O)N3CCOCC3)cc3c2[C@H](CCO)N(C(=O)NC(C)C)C3)c1	none (no result: Dynein transport, Cl transport mod, pCIP destab, V-ATPase pH)
